Variants at the floor of the assay were thinned out.
B1: tRNA (parent)
chain: GUUCCGUUGGCGUAAUGGUAACGCGUCUCCCUCCUAAGGAGAAGACUGCGGGUUCGAGUCCCGUACGGAACG

Variants of: B1
Assay: yeast fitness relative to wild type (ratio to wild type); higher = fitter; tRNA-Arg(CCU), competitive growth, 37 C, YPD
How it was run: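 Gene amplicons from the start population and from each of six end populations were read by 100-nucleotide paired-end sequencing. Those end populations came from pooled Saccharomyces cerevisiae strains carrying tRNA-Arg(CCU) gene variants at the native locus, competed in YPD at 37°C for 24 hours. Fitness relative to wild type was worked out from changes in genotype frequencies. Genotypes needed ≥ 100 starting reads, and estimates < 0.5 were set to 0.5.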

Variant | yeast fitness
C30A A36C | 0.579
C30A A36U | 0.697
C29U C33A A36C A42C A45G | ≤ 0.5
C31U C55U A70U | 0.567
C30U A43C G52A | 0.516
C30G A37C C46G A69C | 0.571
C31G C34U A40C G41A | ≤ 0.5
C31U A69C A70U | 0.747
C29U G51C | 0.57
C30U A57G A70U | 0.558
C30U U32A | 0.883
C30G G58C C60U A65G | ≤ 0.5
C29U U53A C61U U64C | ≤ 0.5
C30U G52C | 0.593
C31G A42U C62U | 0.742
C31A A37U C49A C55U | ≤ 0.5
C30A U35C | 0.93
C29U C66G A70C | ≤ 0.5
C30G A42U A45G A69U | ≤ 0.5
C31G A45U U47A G67A | ≤ 0.5
C31A C62A C66G | ≤ 0.5
C30G A40U A70U | 0.526
C30A C33G A40G | ≤ 0.5
C29U G68C | 0.898

Variant | yeast fitness
C31A C33G A42C G48A U54A | ≤ 0.5
C30U U59G C66U G68A | ≤ 0.5
C31G G51C C61U | ≤ 0.5
C30G A36U C61U | 0.504
C30U C46A G63C A70G | ≤ 0.5
C30A U35C U59C G63A | 0.584
C30A C60A | 0.619
C30A C33A A57U | ≤ 0.5
C30U C62G | 0.855
C30U C62A | 0.798
C30A G38C | 0.851
C29U C33U U54A | ≤ 0.5
C31U A42G | 0.73
C30A U64G | 0.793
C30U C31G C34G C66A | ≤ 0.5
C30U A40C U59C A65G | ≤ 0.5
C31U A65G | 1.11
C31U C34A | 0.863
C31G A45C A65U | ≤ 0.5
C31G C49G C62U G67C G68A | 0.539
C30A C61U | 0.767
C30U G41C A45U | ≤ 0.5
C30A C46U C55U | 0.573
C29U G44C U54A | 0.55

Variant | yeast fitness
C31U C46G G50A C61U | 0.649
C29U C34U A57C U64C | 0.549
C31U C61G C66G | ≤ 0.5
C30G C31A G63C | 0.546
C31G A40G C46A | 0.618
C31G G63C A65C | ≤ 0.5
C30A G56A C66G | ≤ 0.5
C30G C34G | ≤ 0.5
C31G A36U G39A | ≤ 0.5
C30A A45U C55U | 0.589
C30G C34A C49G G50A U64A | 0.56
C31U A40C G56C | ≤ 0.5
C31G A36C C49G | ≤ 0.5
C30G G41A A65G | ≤ 0.5
C31G A45G | 0.809
C31G A37C G52C C61G C66U | ≤ 0.5
C29U G50C A70G | ≤ 0.5
C30G C46A G56A | 0.557
C30A A42C A69G | ≤ 0.5
C31A C34U U54C A69C | ≤ 0.5
C31A G39C | 0.659
C30G C33G C60G C62U | ≤ 0.5
C30U G39A A40G U53C G67A | ≤ 0.5
C31G U32C A37U | ≤ 0.5

Variant | yeast fitness
C30A C55A C62A | ≤ 0.5
C30A A42C C66A | 0.719
C31G U47G C49G | 0.647
C30A U54C G63A | 0.601
C30U G56A | 0.942
C31G A45U G58U C62U | ≤ 0.5
C30A A42U C55U C66A | 0.531
C30U C33A | 0.672
C29U C31A | 0.609
C31A C49A C60U | ≤ 0.5
C30G C46U A65C | ≤ 0.5
C31G A45U C49G A70U | ≤ 0.5
C31U C33U A42C C49U A65C | ≤ 0.5
C31G C34G A45U G63C | ≤ 0.5
C29U C46G G51A G52A | ≤ 0.5
C31G A57U A69C | ≤ 0.5
C31U C55G C62U | ≤ 0.5
C30A A42U C55G | ≤ 0.5
C31U A40G G48C A57U U59A A69C | ≤ 0.5
C29U C61U A70G | 0.728
C29U C31A G38C C60A | ≤ 0.5
C30U C31U A42U G67A | 0.537
C29U C31U C33G U35C | 0.588
C30U C46A G51A | 0.608

Variant | yeast fitness
C30G A57G G68U | ≤ 0.5
C31A A57U | 0.626
C31G C46G G50A | 0.552
C31U A42G C55U | 0.511
C30A C60U C66U | ≤ 0.5
C30A A42U C49U U59C A69C | 0.557
C30A C46A A57G C60A | ≤ 0.5
C31G G38C A43U | 0.538
C31U A40U U54C | 0.541
C30U A36U C62G G63A | 0.542
C31G G44C G52C C60G | ≤ 0.5
C31U C46A A57U C60U | ≤ 0.5
C30A C66U | 0.847
C30A A42C G58A | ≤ 0.5
C31G U53C | 0.662
C30A C46G G52A G56A | 0.608
C29U U47G C49G A70G | ≤ 0.5
C31U A40U U59C | 0.648
C31U A43C A69C | 0.902
C31A C55G | 0.529
C30U A43G G51C | ≤ 0.5
C29U G38C C49U G68A | ≤ 0.5
C30G C33G C34U A42U A57G A65C | ≤ 0.5
C30U A45C A69U | 0.704

Variant | yeast fitness
C29U G39A G67A | 0.565
C31G A37C G52C C61A C66U | 0.527
C30G U32C | 0.708
C30U G39C G50A | ≤ 0.5
C30U C31U C34A | 0.601
C30U G50C U59A | ≤ 0.5
C30U C55A | 0.667
C31G A36C G41A C49U | ≤ 0.5
C31A U54C | 0.562
C31A A36G | 0.78
C31G G38A G52A C61A G63A | ≤ 0.5
C29U U35A A70C | ≤ 0.5
C31G A43G C49U G68A | 0.558
C30U C46U G52C | ≤ 0.5
C31A A36G A57C | ≤ 0.5
C30U U35A A69U | ≤ 0.5
C31G C66U | 0.867
C30U U35C A37G C55A A65G | ≤ 0.5
C31A A42G | 0.766
C31A A42G C49G C62U | ≤ 0.5
C30U G58C C66U | 0.663
C29U G41C C49A | 0.62
C30G G38C G52A C55U | ≤ 0.5
C30U C31U A37G A43G G52A | ≤ 0.5

Variant | yeast fitness
C29U G39U C49G | ≤ 0.5
C30G C33G A36C A37U A43U | ≤ 0.5
C30U A45C A65U | ≤ 0.5
C30G A40C A42G | ≤ 0.5
C30A G58C G68A | ≤ 0.5
C31A U35C G41A A57G | ≤ 0.5
C30A C31A C49U C55G | 0.672
C30A G50C C66U | ≤ 0.5
C30U G44A G48C | ≤ 0.5
C31G C33U U35A | ≤ 0.5
C29U U53A | 0.625
C30U U35A G51A | ≤ 0.5
C31G A45G G56U | 0.561
C31G A42C C55U G68A | 0.542
C31G A37C C60U | ≤ 0.5
C31G U64C G67A | ≤ 0.5
C31G A43U C46G C66U A70U | ≤ 0.5
C31A G44C C60G | ≤ 0.5
C31G A57C C62G | 0.703
C30U A36C C46U U53A | ≤ 0.5
C31U A37G A45C | 0.618
C31A U53G A57G | ≤ 0.5
C30U G38C C62G | ≤ 0.5

Reference: the RNAGym collection of RNA variant scans (doi:10.1126/science.aae0568)
